15 compounds from ChEMBL document CHEMBL4715797, “Structure-Activity Relationships of [des-Arg]Dynorphin A Analogues at the κ Opioid Receptor” (J Med Chem, 2016) can be followed below.

As a reminder, the Ki is the equilibrium dissociation constant of an inhibitor or competing ligand from its target. In general, half-life refers to the time in which the quantity being followed falls by half. A low value points to rapid decline. A word on the inhibition: it is the drop in the measured response relative to a control, in per cent.

Activity calls are given as the source filed them. Where a SMILES comes first, the peptide text is derived from it. [ ]: non-standard residue; d: D form. The star is where a group is joined. X1 = Cc1cc(O)cc(C)c1C[C@H](C)C(=O)*; Orn = NCCC[C@H](N)C(=O)O A value given as a limit tells only on which side of the number the result lay.

Data set [1] can be described thus: Toxicity in mouse HN9.10 cells expressing human KOR assessed as cell viability at 1 mM after 24 hrs by XTT assay. Format: cell-based. The following applies: read-out: Activity. (In general: Tetrazolium assays rely on reduction of a dye to a coloured formazan, in cell work by metabolically active cells.)
Data set [2] concerns the target Mu-type opioid receptor (Homo sapiens, UniProt P35372). Nature of the data set: Displacement of [3H]diprenorphine from human MOR expressed in mouse NG108-15 cell membranes incubated for 2 hrs by liquid scintillation counting based radioligand competition assay. (Loss of bound radioactivity is the signal in a displacement assay; it reports binding, not function.)
A short description of data set [3]: Half life in rat plasma by RP-HPLC analysis. Format: ADME, cell-free. The method in brief: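 Stock at 50 mg/mL diluted 5-fold into heparinized rat plasma at 37 °C. Aliquots taken at 1, 2, 4, 6, 12 and 24 h were quenched with EtOH (ACN for one analogue) and centrifuged.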
In data set [4] the target is Delta-type opioid receptor (Homo sapiens, UniProt P41143). Nature of the data set: Displacement of [3H]deltorphin-II from human DOR expressed in CHO cell membranes incubated for 2 hrs by liquid scintillation counting based radioligand competition assay. The method, boiled down:
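Crude membranes from transfected cells, 50 µg protein, in 50 mM Tris-HCl pH 7.4 with bacitracin 50 µg/mL, captopril 10 µM, PMSF 100 µM and BSA 5 mg/mL. Ten concentrations (10−4–10−13 M) were run against 500 pM [3H]deltorphin II for 2 h at rt with shaking. Nonspecific binding was taken with 10 µM naloxone. Filtered on PEI-soaked GF/B, washed in cold saline, scintillation counted.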

Data set [5] has as its system Mus musculus. Nature of the data set: Inhibition of KOR selective agonist FE200665-induced antinociceptive activity in ICR mouse assessed as effect on tail withdrawal latency at 10 ug, it dosed 15 mins before FE200665 dosing and measured at 24 hrs by tail flick test. Format: functional, organism-based. The following applies: dose 10.0 µg. The method, boiled down:
(§1)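 Adult male ICR mice given vehicle (MPH2O) or compound by lumbar puncture, 10 µg in 5 µL, n = 6/treatment, at t = −15 min. At t = 0 they received FE200665, 10 µg in 5 µL by lumbar puncture. Tail flick from 52 °C water retested up to 9 times over 24 h, 10.0 s cutoff. % antinociception = 100×(test−baseline)/(cutoff−baseline). Nonparametric two-way ANOVA with Bonferroni post hoc.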
For orientation: Hot-plate and tail-flick tests time the reaction to a heat stimulus.

The species named for data set [6] is Mus musculus. Nature of the data set: Antinociceptive activity in ICR mouse assessed as elevation in tail withdrawal latency at 0.1 ug, it measured after 30 mins by tail flick test. Type of data set: functional, organism-based. The following applies: dose 0.1 µg.
Data set [7] is filed under the species Mus musculus. Nature of the data set: Antinociceptive activity in ICR mouse assessed as elevation in tail withdrawal latency at 1 ug, it measured after 30 mins by tail flick test. Format: functional, organism-based. The following applies: dose 1.0 µg.
In data set [8] the test system is Mus musculus. Nature of the data set: Inhibition of KOR selective agonist FE200665-induced antinociceptive activity in ICR mouse assessed as effect on tail withdrawal latency at 10 ug, it dosed 15 mins before FE200665 dosing and measured up to 24 hrs by tail flick test. The following applies: dose 10.0 µg, time hrs <=24. Type of data set: functional, organism-based. The method in brief:
as §1

For data set [9], the species on record is Mus musculus. Nature of the data set: Antinociceptive activity in ICR mouse assessed as elevation in tail withdrawal latency at 10 ug, it measured after 30 mins by tail flick test. Type of data set: functional, organism-based. The following applies: dose 10.0 µg.
Data set [10] concerns the target T1, Kappa-type opioid receptor (Homo sapiens, UniProt P41145). Nature of the data set: Agonist activity at human KOR expressed in CHO cell membranes at 10 uM incubated for 1 hr by liquid scintillation counting based [35S]GTP-gamma-S assay. The following applies: Cell membrane. The method in brief: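 Frozen KOR-CHO cell pellets are homogenized and spun at 20 000g. 15 µg of membrane protein is incubated with test compound or vehicle and 0.1 nM [35S]GTPγS in 50 mM Tris-HCl pH 7.4 with 100 mM NaCl, 5 mM MgCl2, 1 mM EDTA and 40 µM GDP, for 1 h at 30 °C. Filtration and scintillation counting follow, and the result is expressed as % of U50,488 stimulation.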

For data set [11], the species on record is Cavia porcellus. Nature of the data set: Agonist activity at OPRK in isolated Hartley guinea pig ileum/longitudinal muscle with myenteric plexus assessed as inhibition of electrically stimulated muscle contraction at 1 uM relative to control. Format: tissue-based. The method in brief:
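Male Hartley guinea pig LMMP strips under 1 g tension in oxygenated Krebs bicarbonate buffer, 37 °C, field-stimulated at 0.1 Hz, 0.4 ms, supramaximal voltage. Compound tested at 1 µM. Activity given as percent of agonist response relative to the mean signal over the 3 min before drug. Tissue integrity checked first with a PL-017 dose-response curve.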

The target of data set [12] is T1, Kappa-type opioid receptor. Nature of the data set: Antagonist activity at human KOR expressed in CHO cell membranes assessed as reduction in U50,488 induced response incubated for 1 hr by liquid scintillation counting based [35S]GTP-gamma-S assay relative to naloxone. The following applies: Cell membrane. The method, boiled down:
(§2)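 The assay uses KOR-CHO membranes (15 µg protein) with 0.1 nM [35S]GTPγS and 40 µM GDP, for 1 h at 30 °C, in the presence of 100 nM U50,488 as agonist. Bound label is counted after filtration. Data are normalized to 100 nM U50,488 (100%) and fit to a three-parameter inhibition curve. Imax is given relative to naloxone.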

Data set [13] deals with T1, Kappa-type opioid receptor. Nature of the data set: Antagonist activity at human KOR expressed in CHO cell membranes assessed as reduction in U50,488 induced response incubated for 1 hr by liquid scintillation counting based [35S]GTP-gamma-S assay. Set-up: species or system Cell membrane.
Data set [14] addresses T1, Kappa-type opioid receptor. Nature of the data set: Antagonist activity at human KOR expressed in CHO cell membranes assessed as reduction in U50,488 induced response at 10 uM incubated for 1 hr by liquid scintillation counting based [35S]GTP-gamma-S assay relative to naloxone. As to conditions: Cell membrane. The method, boiled down: as §2
In data set [15] the test system is Mus musculus. Nature of the data set: Inhibition of KOR selective agonist FE200665-induced antinociceptive activity in ICR mouse assessed as effect on tail withdrawal latency at 10 ug, it dosed 15 mins before FE200665 dosing and measured at 15 mins by tail flick test. Format: functional, organism-based. As to conditions: dose 10.0 µg, time 30.0 min. The method, boiled down:
as §1

The subject of data set [16] is Mus musculus. Nature of the data set: Inhibition of KOR selective agonist FE200665-induced antinociceptive activity in ICR mouse assessed as effect on tail withdrawal latency at 10 ug, it dosed 15 mins before FE200665 dosing and measured up to 45 mins by tail flick test. The following applies: dose 10.0 µg, time min <=45. Format: functional, organism-based. The method, boiled down:
as §1

The subject of data set [17] is Mus musculus. Nature of the data set: Inhibition of KOR selective agonist FE200665-induced antinociceptive activity in ICR mouse assessed as effect on tail withdrawal latency at 10 ug, it dosed 15 mins before FE200665 dosing and measured after 45 mins by tail flick test. Type of data set: functional, organism-based. The following applies: dose 10.0 µg, time 60.0 min. The method in brief:
as §1

T1 sequence (P41145 whole entry): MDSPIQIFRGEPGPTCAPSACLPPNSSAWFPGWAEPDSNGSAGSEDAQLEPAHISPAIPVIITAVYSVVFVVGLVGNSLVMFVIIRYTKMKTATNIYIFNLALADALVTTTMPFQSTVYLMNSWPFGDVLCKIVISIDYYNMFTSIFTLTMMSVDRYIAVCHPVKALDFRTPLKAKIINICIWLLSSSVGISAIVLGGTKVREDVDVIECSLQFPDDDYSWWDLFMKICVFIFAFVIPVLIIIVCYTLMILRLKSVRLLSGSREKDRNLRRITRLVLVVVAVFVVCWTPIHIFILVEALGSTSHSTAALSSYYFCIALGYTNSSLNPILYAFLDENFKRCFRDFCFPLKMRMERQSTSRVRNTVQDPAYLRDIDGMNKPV
Chain of Mu-type opioid receptor (P35372 whole entry): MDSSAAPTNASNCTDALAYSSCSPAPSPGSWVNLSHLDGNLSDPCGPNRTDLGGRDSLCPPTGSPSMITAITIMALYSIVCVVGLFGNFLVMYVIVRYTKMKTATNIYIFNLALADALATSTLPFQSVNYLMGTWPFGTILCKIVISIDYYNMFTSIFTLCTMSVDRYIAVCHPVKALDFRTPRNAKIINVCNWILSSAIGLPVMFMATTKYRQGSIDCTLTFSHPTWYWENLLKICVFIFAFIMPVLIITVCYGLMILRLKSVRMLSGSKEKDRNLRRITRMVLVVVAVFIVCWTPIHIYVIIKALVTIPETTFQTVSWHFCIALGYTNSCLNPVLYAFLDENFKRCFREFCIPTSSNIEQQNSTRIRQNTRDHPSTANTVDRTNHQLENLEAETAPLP
Chain of Delta-type opioid receptor (P41143 whole entry): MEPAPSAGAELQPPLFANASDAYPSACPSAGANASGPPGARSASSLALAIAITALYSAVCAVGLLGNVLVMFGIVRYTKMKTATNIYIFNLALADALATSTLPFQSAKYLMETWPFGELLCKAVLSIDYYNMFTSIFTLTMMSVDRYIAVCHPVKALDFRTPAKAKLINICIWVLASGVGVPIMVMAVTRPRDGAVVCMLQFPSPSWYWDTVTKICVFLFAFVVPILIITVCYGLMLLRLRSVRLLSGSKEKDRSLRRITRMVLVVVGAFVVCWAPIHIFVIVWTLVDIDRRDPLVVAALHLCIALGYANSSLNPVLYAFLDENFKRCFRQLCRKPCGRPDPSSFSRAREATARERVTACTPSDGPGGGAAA

Regarding `CC[C@H](C)[C@H](NC(=O)[C@H](CCCN=C(N)N)NC(=O)[C@H](CCCN=C(N)N)NC(=O)[C@H](CC(C)C)NC(=O)[C@H](Cc1ccccc1)NC(=O)CNC(=O)CNC(=O)[C@@H](N)Cc1ccc(O)cc1)C(=O)N[C@@H](CCCN=C(N)N)C(=O)N1CCC[C@H]1C(=O)N[C@@H](CCCCN)C(N)=O`, the viability at 24 h, 1000 µM in data set [1] is 100%.

As for `CC(=O)N[C@@H](Cc1ccc(O)cc1)C(=O)NCC(=O)NCC(=O)N[C@@H](Cc1ccccc1)C(=O)N[C@@H](CC(C)C)C(=O)N[C@@H](CCCNC(=N)N)C(=O)N[C@H](C)C(=O)N[C@@H](CCCNC(=N)N)C(=O)N1CCC[C@@H]1C(=O)N[C@@H](CCCCN)C(N)=O` (Ac-YGGFLR[dA]R[dP]K-NH2), the inhibition constant (Ki) entry in data set [2] (ng108-15) is given as “Not Active”. The compound further showed a half-life in [3] of 350 h.

On to `CC(=O)N[C@@H](Cc1ccc(O)cc1)C(=O)NCC(=O)N1CCC[C@H]1C(=O)N[C@@H](Cc1ccccc1)C(=O)N[C@@H](CC(C)C)C(=O)N[C@@H](CCCNC(=N)N)C(=O)N[C@H](C)C(=O)N[C@@H](CCCNC(=N)N)C(=O)N1CCC[C@H]1C(=O)N[C@@H](CCCCN)C(N)=O` (Ac-YGPFLR[dA]RPK-NH2), for which the Ki entry in data set [2] (ng108-15) was “Not Active”.

On to `CC(=O)N[C@@H](Cc1ccc(O)cc1)C(=O)NCC(=O)N1CCC[C@H]1C(=O)N[C@@H](Cc1ccccc1)C(=O)N[C@@H](CC(C)C)C(=O)N[C@@H](CCCNC(=N)N)C(=O)N[C@H](C)C(=O)N[C@@H](CCCNC(=N)N)C(=O)N1CCC[C@@H]1C(=O)N[C@@H](CCCCN)C(N)=O` (Ac-YGPFLR[dA]R[dP]K-NH2), for which the Ki entry in data set [2] (ng108-15) is “Not Active”.

Turning to `CC(=O)N[C@@H](Cc1ccc(O)cc1)C(=O)NCC(=O)N1CCC[C@H]1C(=O)N[C@@H](Cc1ccccc1)C(=O)N[C@@H](CC(C)C)C(=O)N[C@@H](CCCN)C(=O)N[C@H](C)C(=O)N[C@@H](CCCNC(=N)N)C(=O)N1CCC[C@H]1C(=O)N[C@@H](CCCCN)C(N)=O` (Ac-YGPFL[Orn][dA]RPK-NH2), the Ki was above 10 µM in data set [4] and “Not Active” in [2] (ng108-15).

As for `CC[C@H](C)[C@H](NC(=O)[C@H](CCCNC(=N)N)NC(=O)[C@H](CC(C)C)NC(=O)[C@H](Cc1ccccc1)NC(=O)CNC(=O)CNC(=O)[C@@H](C)Cc1c(C)cc(O)cc1C)C(=O)N[C@@H](CCCNC(=N)N)C(N)=O` (X1-GGFLRIR-NH2), the outcome in data set [5], in [6], in data set [7] and in [9] was inactive. The outcome in data set [8] was Active.

In the case of `CC[C@H](C)[C@H](NC(=O)[C@H](CCCNC(=N)N)NC(=O)[C@H](CC(C)C)NC(=O)[C@H](Cc1ccccc1)NC(=O)CNC(=O)CNC(=O)[C@@H](C)Cc1c(C)cc(O)cc1C)C(=O)N[C@@H](CCCNC(=N)N)C(=O)N1CCC[C@H]1C(=O)N[C@@H](CCCCN)C(N)=O` (X1-GGFLRIRPK-NH2), the viability at 24 h, 1000 µM in data set [1] stood at 100%. Further, the result in data set [10] was inactive. In addition, the inhibition in [11] came out at 0%.

Consider `CC[C@H](C)[C@H](NC(=O)[C@H](CCCNC(=N)N)NC(=O)[C@H](CC(C)C)NC(=O)[C@H](Cc1ccccc1)NC(=O)CNC(=O)CNC(=O)[C@@H](C)Cc1c(C)cc(O)cc1C)C(=O)N[C@@H](CCCNC(=N)N)C(=O)N1CCC[C@H]1C(=O)N[C@@H](CCCCN)C(=O)O` (X1-GGFLRIRPK-OH), for which, in data set [10], the outcome was inactive. Besides, in data set [11], the inhibition amounted to 8.7%.

On to Ac-YGGFLRIRPK-NH2, for which, in [10], the result was inactive. In [11], the inhibition is 0%.

For the compound Ac-YGPFLRIRPK-NH2, the Ki in [4] was above 10 µM; in data set [2] (ng108-15), “Not Active”.

Turning to H-YGGFLRIRPK-NH2, in data set [1], the viability at 24 h, 1000 µM was determined as 100%. The Imax entry in data set [12] was “inactive”. Besides, in data set [13], the IC50 result is listed as “Not Active”. Also, the result in data set [10] (filed as agonist) was Active.

With H-YGGFLRIRPK-OH, the viability at 24 h, 1000 µM in data set [1] came out at 100%. Besides, the Imax entry in data set [12] was “inactive”. Moreover, the IC50 result in data set [13] is listed as “Not Active”. The outcome in data set [10] (filed as agonist) was Active.

For the compound H-YGGFLRIRPKLK-OH, the Imax result in data set [12] is “inactive”. The IC50 entry in data set [13] was “Not Active”. The result in data set [10] (filed as agonist) was Active.

For H-YGPFLRIR-NH2, the Imax in data set [14] came out at 29%. Moreover, the Ki entry in data set [2] (ng108-15) is listed as “Not Active”. This compound had a half-life in [3] of 2.1 h.

As to H-YGPFLRIRPK-NH2, the viability at 24 h, 1000 µM in data set [1] came to 100%. In addition, the result in [15], in [16], in data set [7] and in data set [9] was Active. Further, the outcome in data set [17] was inactive. Moreover, in [14], the Imax came to 38%. Further, the Ki in data set [2] (read-out: Ki) was above 10 µM. Also, the half-life in [3] is 1.4 h.
